Assay results: PMC4492651 (Drug Design, Development and Therapy, 2015)
Like-named read-outs stand apart in the source and are kept apart here.

What was measured:
[1] = test system: carrageenan-induced thrombosis; experiment: Model of carrageenan-induced thrombosis; type: in vivo, KM mice; conditions: n=10; for Black tail length (cm) 24 hours / Black tail occurrence (%) 24 hours: 24 hours after carrageenan; for Black tail length (cm) 24 hours / Black tail length (cm) 48 hours: mean ± SD; for Black tail length (cm) 48 hours / Black tail occurrence (%) 48 hours: 48 hours after carrageenan
HT22 cells = experiment: H2O2-induced cytotoxicity in HT22 cells; type: cell-based, murine; conditions: Mus musculus, HT-22, read-out: H2O2-treated HT22 viability percentage
In short: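 Murine HT22 cells in DMEM with 10% newborn calf serum, 37°C, 5% CO2. Seeded at 20,000 cells/well and grown 24 h. Pretreated in quadruplicate with test compound (10–100 µM) for 2 h, exposed to 500 µM H2O2 for 1 h, then given fresh medium for 12 h. Viability by MTT. Four separate experiments, mean ± SD.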

[2] = test system: GSH-Px, SOD, NO and MDA in brain tissue; experiment: Antioxidant stress activity in vivo after I/R; parameters: species or system Sprague Dawley rats; conditions: I/R rats; for content of SOD in comparison with the model group: 3d 10, 20 and 50 mg/kg, NBP 20 mg/kg, Eda 3.0 mg/kg
In short: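 Male Sprague Dawley rats underwent filament MCAO, 2 h occlusion then reperfusion. Test compound (10, 20, 50 mg/kg; model vehicle oil) given ip 15 min after MCAO onset. At 24 h reperfusion, under chloral hydrate, brains were rinsed in cold saline; ischemic core and penumbra were separated and stored at −70°C. After protein assay, T-SOD and GSH-Px activities, MDA and NO were measured by kits. n=10, mean ± SD, ANOVA/Newman–Keuls.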

[3] = test system: transient middle cerebral artery occlusion; parameters: species or system Sprague Dawley rats; conditions: rat, in vivo, ip
[4] = 50 mg/kg by gavage daily for 2 days
[5] = 3 mg/kg by gavage daily for 2 days

## CC(=O)Oc1ccccc1C(=O)O [ASP, aspirin]
[1]; [4]
  Black tail length (cm) 24 hours: 1.5±0.5 cm
  Black tail occurrence (%) 24 hours: 30%
  Black tail length (cm) 48 hours: 2.4±0.6 cm
  Black tail occurrence (%) 48 hours: 40%

## CC1=NN(c2ccccc2)C(=O)C1 [Eda, edaravone]
HT22 cells
  viability at 100 µM: 69.9%
[1]; [5]
  Black tail length (cm) 24 hours: 4.6±1.7 cm
  Black tail occurrence (%) 24 hours: 70%
  Black tail length (cm) 48 hours: 4.5±1.8 cm
  Black tail occurrence (%) 48 hours: 80%
[2]; ischemic core, 3d 50 mg/kg, Eda 3 mg/kg
  levels of GSH-Px activity vs model animals: significantly higher
[2]
  content of SOD in comparison with the model group: increased
[3]; 3 mg/kg
  infarct size reduced by: 69.65%

## CCCCC1OC(=O)c2ccccc21 (centres unmarked) [NBP, 3-n-butylphthalide]
HT22 cells
  viability at 100 µM: 71.5%
[1]; [4]
  Black tail length (cm) 24 hours: 3.1±0.3 cm
  Black tail occurrence (%) 24 hours: 30%
  Black tail length (cm) 48 hours: 3.5±0.5 cm
  Black tail occurrence (%) 48 hours: 50%
[2]; 20 mg/kg, 24 hours postreperfusion, model 1.51
  NO activity: 0.92 U/mg
[2]
  content of SOD in comparison with the model group: increased
[3]; 20 mg/kg
  infarct size reduced by: 26.19%
